Assay results pooled from the literature.
Lines come from different studies, so protocols differ.
MC4R: Melanocortin receptor 4 (MC4R, Homo sapiens, UniProt P32245)
BCHE: Cholinesterase (BCHE, Homo sapiens, UniProt P06276)

| SMILES | target | test | setting | inhibition [%] |
| --- | --- | --- | --- | --- |
| CN(CCN1CCC(OC(=O)Nc2ccccc2-c2ccccc2)CC1)C(=O)c1ccc(CN2CCC(C(N)=O)CC2)cc1 | MC4R | ligand displacement, radioligand | 1 µM | 1 |
| COc1ccc(S(=O)(=O)N2CCCCC2)cc1C | MC4R | ligand displacement, radioligand | 10 µM | < 30 |
| [C-]#[O+] | Catalase (CAT, Bos taurus, UniProt P00432) | enzyme activity, inhibitor | 1 mM | 70 |
| C=CCn1c2cc(OC(=O)CCCCN3CCN(Cc4ccccc4F)CC3)ccc2c2ccnc(C)c21 | BCHE | enzyme activity, inhibitor, Ellman | 1 µM | 21 |
| CC(C)N1CCC[C@H]1CNC(=O)c1cn(C2CCCC2)c(=O)c2c1c1ccccc1n2C | Cysteinyl leukotriene receptor 1 (CYSLTR1, Homo sapiens, UniProt Q9Y271) | ligand displacement, radioligand | 10 µM | 22 |
| C=CCn1c2cc(OC(=O)CCCCN3CCN(Cc4cccc(C(F)(F)F)c4)CC3)ccc2c2ccnc(C)c21 | BCHE | enzyme activity, inhibitor, Ellman | 1 µM | 40.2 |
| O=C(Nc1cccnn1)N1CCN([C@@H]2CCOc3cc(C(F)(F)F)ccc32)CC1 | Somatostatin receptor type 1 (SSTR1, Homo sapiens, UniProt P30872) | cell-free assay | 20 µM | 10 |
| COc1cc(CNC(=O)CCCC/C=C/C(C)C)ccc1O | DNA dC->dU-editing enzyme APOBEC-3B (Homo sapiens, UniProt Q9UH17) | enzyme activity, inhibitor, fluorescence | 100 µM | 32.3 |
| C#Cc1n[nH]c2c(-c3cn(C(C)c4ccccn4)c(=O)[nH]c3=O)cc(F)cc12 (stereo not shown) | Fibroblast growth factor receptor 4 (FGFR4, Homo sapiens, UniProt P22455) | enzyme activity, inhibitor | 1 µM | 0.5 |
| C=CCn1c2cc(OC(=O)CCCCN3CCN(Cc4ccccc4)CC3)ccc2c2ccnc(C)c21 | BCHE | enzyme activity, inhibitor, Ellman | 1 µM | 38.5 |
| COc1cc(Nc2ncc(F)c(Nc3ccc4c(n3)NC(=O)C(C)(C)O4)n2)cc(OC)c1OC | Interferon-induced, double-stranded RNA-activated protein kinase (EIF2AK2, Homo sapiens, UniProt P19525) | binding, competition with immobilised ligand | 10 µM | 86 |
| Cn1cc(-c2cccc(N3CCc4c(sc5c4CC(C)(C)C5)C3=O)c2CO)cc(Nc2ccncn2)c1=O | Tyrosine-protein kinase Fgr (FGR, Homo sapiens, UniProt P09769) | enzyme activity, inhibitor | 1 µM | 53 |
| COc1ccc2c(c1)[nH]c1c(C)nccc12 | BCHE | enzyme activity, inhibitor, Ellman | 1 µM | 25.7 |
